BAP1 inh: inhibitors of human BAP1 deubiquitinase; calls only at 20 µM; Q92560; 72,000 compounds, 0.48% hits; recombinant BAP1, Ub-AMC hydrolysis fluorescence kinetic; stronger effect = lower value;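 active means activity remaining at or below 50% of control, provided the compound also passes the data quality filters; inactive means the rest, including low values that fail the filters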;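 further: 100% = DMSO wells rate and 0% = substrate alone blank rate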
Target sequence (Q92560 whole entry, looked up): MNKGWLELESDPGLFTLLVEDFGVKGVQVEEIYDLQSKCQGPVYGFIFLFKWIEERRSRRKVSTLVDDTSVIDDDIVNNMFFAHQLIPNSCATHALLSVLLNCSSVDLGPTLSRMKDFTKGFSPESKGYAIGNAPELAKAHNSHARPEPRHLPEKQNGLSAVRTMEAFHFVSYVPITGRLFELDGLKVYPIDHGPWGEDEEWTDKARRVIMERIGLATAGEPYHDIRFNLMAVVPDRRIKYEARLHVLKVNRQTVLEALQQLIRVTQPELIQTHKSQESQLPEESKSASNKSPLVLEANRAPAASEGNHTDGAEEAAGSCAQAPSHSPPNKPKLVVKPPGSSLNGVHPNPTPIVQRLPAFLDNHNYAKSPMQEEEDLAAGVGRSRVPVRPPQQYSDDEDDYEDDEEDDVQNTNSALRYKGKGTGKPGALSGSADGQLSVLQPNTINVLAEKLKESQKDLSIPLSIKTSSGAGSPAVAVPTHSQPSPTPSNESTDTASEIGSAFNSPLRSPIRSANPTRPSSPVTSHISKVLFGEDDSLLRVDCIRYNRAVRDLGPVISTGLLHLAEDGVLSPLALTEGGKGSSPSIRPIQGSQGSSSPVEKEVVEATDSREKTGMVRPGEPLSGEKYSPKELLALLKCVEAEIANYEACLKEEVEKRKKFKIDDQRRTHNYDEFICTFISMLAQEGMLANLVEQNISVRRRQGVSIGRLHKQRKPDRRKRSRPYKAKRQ
Ecoli WT expand: blocks growth of wild type E. coli BW25113. 98,000 compounds, 0.15% hits. OD600 absorbance. growth inhibition, % at 100 µM. AID 710;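 active means growth inhibition above about 50% at one test dose, limit read from the data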;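 further: growth measured after 20 h incubation at 37 °C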
M1 antag: M1 muscarinic receptor (rat) antagonism | P08482 | CHO-M1 cells, Fluo-4 calcium, ACh EC80 antagonist mode; stronger effect = lower value | B-score at 10 µM | 64,000 compounds, 3.4% hits | AID 628;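 active means calcium fluorescence response, raw or row-and-column corrected B-score, differing from the plate sample mean either way at a set confidence level, mostly lower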
Hsp90 block: displaces geldanamycin probe from tumor Hsp90. NCI-N417 lysate Hsp90, Cy3B-geldanamycin FP displacement. inhibition, % at 30 µM. 64,000 compounds, 0.35% hits. AID 429;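 active means inhibition above 50%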;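 further: 0% = tracer plus lysate wells and 100% = tracer alone without lysate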
M1 agonist: M1 muscarinic receptor agonism; CHO-M1 cells, Fluo-4 calcium fluorescence, agonist mode; stronger effect = higher value; B-score at 10 µM; 64,000 compounds, 3% hits; AID 626;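 active means fluorescence rise, raw or as B-score row- and column-corrected plate score, outside the 99.7% band of its plate's samples, either direction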
tolC growth inh: blocks growth of E. coli BW25113 tolC mutant; OD615; growth inhibition, % at 10 µM (by protocol); 65,000 compounds, 2.2% hits; AID 573;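 active means growth inhibition at or above a cutoff equal to the mean over every tested compound plus 3 SD, cut at about 60% in these data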;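 further: growth measured after 20 h incubation at 37 °C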
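signal = optical density read at 615 nm | test system = E. coli ΔtolC::kan strain BW25113 | timing = 20 h compound exposure of bacteria at 37 °C | buffer or medium = LB medium plus 50 µg/mL kanamycin | compound dosing = 10 µM final, single dose | evaluation = % inhibition of E. coli growth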
M1 antag conf: M1 muscarinic receptor (rat) antagonism, confirmed; 1,700 compounds, 43% hits; CHO-M1 cells, Fluo-4 calcium, ACh EC80 antagonism; stronger effect = lower value; shares compounds with M1 antag; calcium response (max-min fluorescence) at 10 µM;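 active means calcium response below the same-plate mean of wells given acetylcholine alone at its 80%-effect dose, minus 3 SD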;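 further: raw fluorescence intensity difference in arbitrary instrument units and not normalized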
mGluR4 antag: mGluR4 (human) activity, M1 antagonist secondary assay | shares compounds with M1 antag | fluorescence response (max-min) at 10 µM | 1,700 compounds, 0.9% hits | CHO-mGluR4 calcium flux, Fluo-4 fluorescence, glutamate EC80; stronger effect = lower value;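 active means fluorescence response below the plate's average for near-maximal glutamate wells, less 3 SD of those wells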;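 further: raw unnormalized fluorescence span taken in the window right after glutamate addition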
* marks the source's active call; other numbers are inactive results; i = inactive; x = no result shown. Most compounds without a hit are left out; they make up all but 5.1% or so of the library.

SMILES	BAP1 inh	Ecoli WT expand	M1 antag	Hsp90 block	M1 agonist	tolC growth inh	M1 antag conf	mGluR4 antag
CN1C(=O)NC(c2ccc(O)cc2)C(C(=O)c2cccs2)C1(O)C(F)(F)F (stereo not given)	i	80.0*	-3.35*	-1.2	-0.0407	58.1	433	183
CCN(CC)CCOC(=O)C(c1ccccc1)c1ccccc1	i	x	-12.7*	-1.5	0.144	9.0	18.8*	240
Cc1ccc2nc3c(cc(C(=O)NCc4ccccc4)c(=N)n3CCCn3ccnc3)c(=O)n2c1	x	x	-4.22*	-0.3	0.181	-3.7	372	229
C(=Cc1ccccc1)CSc1nnc(-c2ccncc2)n1-c1ccccc1	i	x	x	x	x	x	x	x
CCN(CC)c1ccc(C2C(C(=O)OCCOC)=C(C)NC3=C2C(=O)CCC3)cc1 (stereo not given)	i	3.0	-10.1*	-0.9	-0.472	0.3	222*	200
Cc1sc2nc(CN3CCOCC3)nc(NS(=O)(=O)c3ccccc3)c2c1C	x	-1.0	x	x	x	x	x	x
CCc1ccc(C(=O)CSC2=NCCS2)cc1	i	x	x	x	x	x	x	x
COc1ccc(C2CCCN2C(=O)Nc2cccc(C(C)=O)c2)cc1OC (stereo not given)	i	-2.0	-2.5*	0.9	-0.108	2.4	620	249
COc1ccccc1C(=O)Nc1nnc(-c2ccc(F)cc2)o1	i	7.0	0.349	0.6	-0.285	4.0	x	x
CC(C)CN1C(=O)c2ccc(C(=O)Nc3ccccn3)cc2C1=O	i	-3.0	-0.803	-2.1	0.463	10.3	x	x
CCOC(=O)c1ccccc1NC1c2ccccc2C(=O)N1C1CCN(C(=O)OCC)CC1 (stereo not given)	x	-18.0	-1.57*	-1.2	0.509	18.6	384*	237
O=C(Cn1nnc(-c2ccccc2Cl)n1)Nc1ccc2c(c1)OCO2	i	x	x	x	x	x	x	x
COC(=O)C1CCN(c2nc3ccccc3nc2C(C#N)C(=O)OCC(C)C)CC1 (stereo not given)	i	5.0	-0.157	-7.5	0.56	-7.0	x	x
CCCSc1nnc2c(n1)OC(C=Cc1ccc([N+](=O)[O-])o1)Nc1ccccc1-2 (stereo not given)	i	x	x	x	x	x	x	x
O=c1sc2ccccc2n1CCCOc1ccccc1	x	-9.0	x	x	x	x	x	x
Cn1cc(CN2CCN(c3ccccc3)CC2)c2ccccc21	i	1.0	-4.32*	-6.9	-0.632	0.3	459*	191
Cc1ccc(NC(=O)C(C)Oc2ccc(-c3ccccc3)cc2)c([N+](=O)[O-])c1 (stereo not given)	i	x	x	x	x	x	x	x
CCCOc1ccc(-c2nnc(-c3ccncc3)o2)cc1	i	-3.0	-2*	-5.6	-0.857	8.4	533	207
COCCOC(=O)C1=C(C)NC2=C(C(=O)CC(C)(C)C2)C1c1ccc(N(C)C)cc1 (stereo not given)	i	-18.0	-0.58	-3.6	-0.0343	4.8	x	x
O=C(NCc1ccco1)c1ccc2c(=O)n(Cc3ccco3)c(SCC(=O)N3CCCC3)nc2c1	i	-4.0	-0.422	-4.0	0.772	11.2	x	x
O=C(c1ccc(Br)cc1)N1CCN(c2ccc([N+](=O)[O-])c(NC3CC3)c2)CC1	i	x	x	x	x	x	x	x
Cc1ccc2cc(C(c3nnnn3C3CCCC3)N(Cc3ccco3)Cc3cccs3)c(=O)[nH]c2c1 (stereo not given)	x	-17.0	x	x	x	x	x	x
Cc1nn(C)c(C)c1NC(=O)CSc1nc(C2CC2)nc2c1cnn2-c1ccccc1	x	2.0	x	x	x	x	x	x
CCN(CC)CCN(CC)Cc1ccccc1Br	i	2.0	-3.29*	-0.2	0.706	-12.1	451	193
COc1ccc(Cl)cc1N(CC(=O)Nc1cccc(SC)c1)S(C)(=O)=O	x	-17.0	x	x	x	x	x	x
SMILES	BAP1 inh	Ecoli WT expand	M1 antag	Hsp90 block	M1 agonist	tolC growth inh	M1 antag conf	mGluR4 antag
Cc1nccn1CCc1n[nH]c(=S)n1Cc1ccccc1	i	5.0	-9.47*	-0.8	1.02	-10.3	314*	233
CCOc1ccc2nc(NC3=NCN(CC4CCCO4)CN3)nc(C)c2c1 (stereo not given)	x	x	0	1.4	-0.423	x	x	x
CCc1cc2c(NCCO)ncnc2s1	i	15.0	-0.66	1.2	0.871	-11.8	x	x
COCCN(C(=O)COc1ccccc1)c1nnc(-c2cccnc2)s1	i	5.0	-2.75*	-2.0	-0.342	-3.3	560	181
CCc1ccc(NC(=O)Nc2cccs2)cc1	i	11.0	-2.31*	-5.0	-0.456	30.0	569	215
COCCCNCCOc1cc(C(C)C)ccc1C	i	5.0	-2.27*	-0.3	-0.139	-7.2	554	237
O=C1CC(N2CCN(C/C=C/c3ccccc3)CC2)C(=O)N1CCc1ccccc1 (stereo not given)	i	5.0	-3.98*	-6.5	1.54	7.9	422*	256
CCC(=O)Nc1nnc(-c2ccco2)o1	i	3.0	-0.0566	-1.1	0.863	-0.3	x	x
CN(C(=O)c1cccc(C#N)c1)c1nnc(C2CCCO2)s1 (stereo not given)	i	-2.0	-4.54*	-3.1	-1.09	-17.8	638	248
CCN1CCN(c2ncc(C(=O)Nc3c(F)cc(F)cc3Br)c3ccccc23)CC1	i	-6.0	-10.3*	0.1	-1.63	7.1	201*	198
CC(=O)Oc1ccc(C(=O)O)cc1OC(C)=O	i	43.0	0.999	47.9	-0.515	-6.3	x	x
COc1ccc(CC(=O)Nc2c3c(nn2-c2cccc(C)c2)CSC3)cc1	i	x	x	x	x	x	x	x
CCOC(=O)c1c(N)sc2c(N)cccc12	i	x	x	x	x	x	x	x
Cc1cccn2c(=O)c3cc(C(=O)NCc4cccnc4)c(=N)n(C(C)C)c3nc12	i	8.0	-2.53*	0.4	-1.24	3.7	579	259
COc1ccccc1OCC(O)Cn1c(=N)n(CCN2CCCCC2)c2ccccc21 (stereo not given)	i	3.0	-1.56*	-10.4	-0.0798	13.9	395	181
COCCNC(=O)C1CC(=O)N(CCc2ccccc2)C1 (stereo not given)	i	-4.0	0.0883	-2.5	-0.0443	-12.7	x	x
Cn1c(C(=O)NCCCN2CCCCCC2)cc2c(=O)n(C)c3ccccc3c21	i	1.0	-3.16*	-2.5	-0.0394	8.6	511*	190
CCOc1ccc(CNc2ccc3c(c2)nc(C)n3C)cc1	i	5.0	-6.04*	-1.3	-1.22	9.2	448*	262
CC1CCCCN1CCCNC(=O)C1CCN(c2nc3ccccc3o2)CC1 (stereo not given)	i	5.0	-4.1*	-4.3	-0.385	-16.1	66.8*	242
COc1ccc(Cn2nnnc2C(c2ccccc2Cl)N2CCN(C3CCCC3)CC2)cc1 (stereo not given)	i	1.0	-1.97	0.1	-1.37	-1.5	x	x
Cc1cc(C)cc(N2CC(c3nc4ccccc4n3C)CC2=O)c1 (stereo not given)	i	4.0	0.0276	-0.6	0.192	-0.9	x	x
O=C(CSc1ncnc2c1nnn2-c1ccc(F)cc1)NCC1CCCO1 (stereo not given)	i	6.0	-1.26	-2.6	0.185	8.3	x	x
Cc1ccc2nc(NC3=NCN(Cc4ccco4)CN3)nc(C)c2c1	i	x	-2.89*	-1.8	0.605	11.8	392	227
Cn1c(CSc2nc3ccc(Br)cc3[nH]2)nc2ccccc21	i	-4.0	0.454	-2.6	-0.575	34.3	x	x

Compound activity (PubChem)
